Common to all, as to format: functional
Assay [1] relates to Human alphaherpesvirus 1. Nature of the assay: Antiviral activity against herpes simplex virus(1) strain 377. In a few lines: (§1)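 Inhibition of virus-induced cytopathogenic effect (CPE) in primary rabbit kidney cell cultures challenged with HSV-1 strain 377 or HSV-2 strain MS. HSV-2 testing followed the same procedure. Activity was scored as a virus rating (VR).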
In assay [2] the test system is Human alphaherpesvirus 2. As to the kind of experiment: Antiviral activity against herpes simplex virus(2) strain MS expressed as virus rating. Experiment 1. In a few lines:
as §1

Assay [3] concerns Human alphaherpesvirus 2. Nature of the assay: Antiviral activity against herpes simplex virus(2) strain MS expressed as virus rating. Experiment 2. In a few lines:
as §1

In assay [4] the test system is Human alphaherpesvirus 1. Nature of the assay: Minimum inhibitory concentration (MIC50) in Herpes simplex virus type-1 (HSV-1) using 377 strain. Experiment 3. In a few lines:
(§2)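 Inhibition of virus-induced CPE in primary rabbit kidney cell cultures infected with HSV-1 strain 377 or HSV-2 strain MS. Potency was taken as the minimum inhibitory concentration (MIC50), in μg/mL, alongside the virus rating.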

Assay [5] has as its system Human alphaherpesvirus 1. As to the kind of experiment: Antiviral activity against herpes simplex virus(1) strain 377, expressed as virus rating. Experiment 1. In a few lines: as §1
The test system of assay [6] is Human alphaherpesvirus 1. Nature of the assay: Antiviral activity against herpes simplex virus(1) strain 377, expressed as virus rating. Experiment 2. In a few lines:
as §1

In assay [7] the test system is Human alphaherpesvirus 1. As to the kind of experiment: Antiviral activity against herpes simplex virus(1) strain 377, expressed as virus rating. Experiment 3. In a few lines:
as §1

The subject of assay [8] is Human alphaherpesvirus 1. As to the kind of experiment: Antiviral activity against herpes simplex virus(1) strain 377, expressed as virus rating. Experiment 4. In a few lines: as §1
The test system of assay [9] is Human alphaherpesvirus 1. Nature of the assay: Minimum inhibitory concentration (MIC50) in Herpes simplex virus type-1 (HSV-1) using 377 strain. Experiment 1. In a few lines:
as §2

The subject of assay [10] is Human alphaherpesvirus 1. Nature of the assay: Minimum inhibitory concentration (MIC50) in Herpes simplex virus type-1 (HSV-1) using 377 strain. Experiment 2. In a few lines:
as §2

The test system of assay [11] is Human alphaherpesvirus 2. As to the kind of experiment: Minimum inhibitory concentration (MIC50) in Herpes simplex virus type-2 (HSV-2) using MS strain. Experiment 1. In a few lines: as §2
The test system of assay [12] is Human alphaherpesvirus 2. Nature of the assay: Minimum inhibitory concentration (MIC50) in Herpes simplex virus type-2 (HSV-2) using MS strain. Experiment 2. In a few lines:
as §2

Assay [13] deals with Human alphaherpesvirus 1. Nature of the assay: Minimum inhibitory concentration (MIC50) in Herpes simplex virus type-1 (HSV-1) using 377 strain. Experiment 4. In a few lines: as §2
The subject of assay [14] is Human alphaherpesvirus 2. Nature of the assay: Antiviral activity against herpes simplex virus(2) strain MS expressed as virus rating. In a few lines: as §1
The test system of assay [15] is Human alphaherpesvirus 1. Nature of the assay: Minimum inhibitory concentration (MIC50) in Herpes simplex virus type-1 (HSV-1) using 377 strain. In a few lines:
as §2

For assay [16], the system named is Human alphaherpesvirus 2. As to the kind of experiment: Minimum inhibitory concentration (MIC50) in Herpes simplex virus type-2 (HSV-2) using MS strain. In a few lines:
as §2

In assay [17] the test system is Human alphaherpesvirus 2. Nature of the assay: Minimum inhibitory concentration (MIC50) in Herpes simplex virus type-2(HSV-2) using MS strain. In a few lines: as §2
Assay [18] concerns Human alphaherpesvirus 1. As to the kind of experiment: Minimum inhibitory concentration (MIC50) in Herpes simplex virus type-1(HSV-1) using 377 strain. In a few lines:
as §2

Assay [19] has as its system Human alphaherpesvirus 1. As to the kind of experiment: Antiviral activity against herpes simplex virus(1) strain 377, expressed as virus rating. In a few lines: as §1
The test system of assay [20] is Human alphaherpesvirus 1. Nature of the assay: Minimum inhibitory concentration (MIC50) in Herpes simplex virus type-1 (HSV-1) using 377 strain at 0.9 virus rating. Experiment 2. In a few lines: as §2
Assay [21] deals with Human alphaherpesvirus 1. As to the kind of experiment: Minimum inhibitory concentration (MIC50) in Herpes simplex virus type-1 (HSV-1) using 377 strain. Experiment 2. In a few lines:
as §2

The subject of assay [22] is Human alphaherpesvirus 2. Nature of the assay: Antiviral activity against herpes simplex virus(2) strain MS expressed as virus rating. In a few lines:
as §1

SMILES strings stand for the structures. Converted amounts (≈) assume the structure as drawn.

As for `O=c1[nH]c(=O)n(C2CC(CO)C(O)C2O)cc1F` (stereo not given), the Virus rating with Human alphaherpesvirus 1 [1] is 0.
On to `O=c1[nH]c(=O)n([C@@H]2C[C@H](CO)[C@@H](O)C2)cc1I`, for which the Virus rating in the assay with Human alphaherpesvirus 2 [2] is 2.9; with Human alphaherpesvirus 2 [3], 3.4; in the assay on Human alphaherpesvirus 1 [5], 6.5; in the assay on Human alphaherpesvirus 1 [6], 7.1; in the assay with Human alphaherpesvirus 1 [7], 7.9; in the assay with Human alphaherpesvirus 1 [8], 7.4. In addition, the MIC50 in the assay on Human alphaherpesvirus 1 [4] is 0.1 µg/mL (≈ 0.284 µM); in the assay on Human alphaherpesvirus 1 [9], 0.4 µg/mL (≈ 1.14 µM); in the assay with Human alphaherpesvirus 1 [10], 0.3 µg/mL (≈ 0.852 µM); against Human alphaherpesvirus 2 [11] it was 32 µg/mL (≈ 90.9 µM); with Human alphaherpesvirus 2 [12], 20 µg/mL (≈ 56.8 µM); with Human alphaherpesvirus 1 [13] it was 0.4 µg/mL (≈ 1.14 µM).
As for `Cc1cn([C@@H]2C[C@H](CO)[C@@H](O)C2)c(=O)[nH]c1=O`, the figures for the Virus rating with Human alphaherpesvirus 2 [14] and in the assay with Human alphaherpesvirus 1 [1] were 3.2 and 5.4, respectively. Moreover, the MIC50 with Human alphaherpesvirus 1 [15] was 0.8 µg/mL (≈ 3.33 µM); in the assay with Human alphaherpesvirus 2 [16], 7 µg/mL (≈ 29.1 µM).
Consider `Cc1cn(C2CC(CO)C(O)C2O)c(=O)[nH]c1=O` (stereo not given), for which the Virus rating with Human alphaherpesvirus 1 [1] is reported as 0.
The same measure, in the same setting: the value for `CNc1cn(C2CC(CO)C(O)C2O)c(=O)[nH]c1=O` (stereo not given) was 0; that for `O=c1ccn(C2CC(CO)C(O)C2O)c(=O)[nH]1` (stereo not given) was 0.
As for `O=c1[nH]c(=O)n(C2CC(O)C(CO)C2)cc1Br` (stereo not given), the results for the Virus rating in the assay on Human alphaherpesvirus 2 [14] and with Human alphaherpesvirus 1 [1] were 1.5 and 6.2, respectively. The MIC50 with Human alphaherpesvirus 2 [17] is 32 µg/mL (≈ 105 µM); against Human alphaherpesvirus 1 [18], 0.3 µg/mL (≈ 0.983 µM).
Regarding `O=c1[nH]c(=O)n(C2CC(CO)C(O)C2O)cc1CO` (stereo not given), the Virus rating with Human alphaherpesvirus 2 [14] is recorded as 0; with Human alphaherpesvirus 1 [19] it was 0.3.
For `O=c1[nH]c(=O)n(C2CC(CO)CC2O)cc1I` (stereo not given), the Virus rating in the assay on Human alphaherpesvirus 1 [1] is 0.
Still for that read-out and setting: the value for `Cc1cn(C2CC(CO)CC2O)c(=O)[nH]c1=O` (stereo not given) was 0.4; that for `O=c1ccn(C2CC(CO)CC2O)c(=O)[nH]1` (stereo not given) was 0; that for `Nc1cn(C2CC(CO)C(O)C2O)c(=O)[nH]c1=O` (stereo not given) was 0.
`O=c1[nH]c(=O)n(C2CC(CO)C(O)C2O)cc1I` (stereo not given) returned a Virus rating with Human alphaherpesvirus 1 [1] of 0.
Regarding `Nc1cn(C2CC(CO)CC2O)c(=O)[nH]c1=O` (stereo not given), the Virus rating in the assay on Human alphaherpesvirus 1 [1] stood at 0.
Consider `CNc1cn(C2CC(CO)CC2O)c(=O)[nH]c1=O` (stereo not given), for which the Virus rating in the assay on Human alphaherpesvirus 1 [1] was determined as 0.
For the compound `CC(=O)OCC1CC(n2cc(Br)c(=O)[nH]c2=O)CC1OC(C)=O` (stereo not given), the Virus rating in the assay on Human alphaherpesvirus 1 [5] worked out at 1.3; with Human alphaherpesvirus 1 [6], 0.9. For the same compound, the MIC50 in the assay with Human alphaherpesvirus 1 [20] is 100 µg/mL (≈ 257 µM); in the assay on Human alphaherpesvirus 1 [9], 92 µg/mL (≈ 236 µM).
Take `O=c1[nH]c(=O)n(C2CC(CO)CC2O)cc1Br` (stereo not given): the Virus rating in the assay with Human alphaherpesvirus 1 [1] worked out at 0.
Take `CC(=O)OCC1CC(n2cc(I)c(=O)[nH]c2=O)CC1OC(C)=O` (stereo not given): the MIC50 amounted to 25 µg/mL (≈ 57.3 µM) with Human alphaherpesvirus 1 [21] and 10 µg/mL (≈ 22.9 µM) with Human alphaherpesvirus 1 [9]. Moreover, the Virus rating with Human alphaherpesvirus 1 [5] came to 2.4; in the assay on Human alphaherpesvirus 1 [6], 1.6.
Consider `CCCCNc1cn(C2CC(O)C(CO)C2)c(=O)[nH]c1=O` (stereo not given), for which the Virus rating with Human alphaherpesvirus 2 [22] came to 0.7; with Human alphaherpesvirus 1 [1], 2. The MIC50 with Human alphaherpesvirus 1 [15] came to 290 µg/mL (≈ 975 µM); against Human alphaherpesvirus 2 [16], 1000 µg/mL (≈ 3360 µM).
As to `Nc1cn(C2CC(O)C(CO)C2)c(=O)[nH]c1=O` (stereo not given), the Virus rating with Human alphaherpesvirus 1 [19] turned out to be 0.1.
Take `CNc1cn(C2CC(O)C(CO)C2)c(=O)[nH]c1=O` (stereo not given): the Virus rating in the assay with Human alphaherpesvirus 2 [22] was determined as 1.2; in the assay on Human alphaherpesvirus 1 [5], 4.2; in the assay with Human alphaherpesvirus 1 [6] it was 3.9; with Human alphaherpesvirus 1 [7], 4.5. Further, the MIC50 worked out at 25 µg/mL (≈ 97.9 µM) against Human alphaherpesvirus 1 [4], 10 µg/mL (≈ 39.2 µM) against Human alphaherpesvirus 1 [9], 15 µg/mL (≈ 58.8 µM) against Human alphaherpesvirus 1 [10] and 229 µg/mL (≈ 897 µM) in the assay on Human alphaherpesvirus 2 [16].
In the assay with Human alphaherpesvirus 1 [19], `O=c1ccn(C2CC(O)C(CO)C2)c(=O)[nH]1` (stereo not given) registered a Virus rating of 0.
On the same count and under the same terms, as for `CC(=O)OCC1CC(OC(C)=O)C(n2cc(Br)c(=O)[nH]c2=O)C1` (stereo not given), the figure is 0.
On to `O=c1[nH]c(=O)n(C2CC(CO)C(O)C2O)cc1Br` (stereo not given), for which the Virus rating in the assay on Human alphaherpesvirus 1 [1] is recorded as 0.
As to `CN(C)c1cn(C2CC(O)C(CO)C2)c(=O)[nH]c1=O` (stereo not given), the Virus rating in the assay with Human alphaherpesvirus 1 [1] is 0.
The compound `O=c1[nH]c(=O)n(C2CC(CO)CC2O)cc1F` (stereo not given) yielded a Virus rating in the assay on Human alphaherpesvirus 1 [1] of 0.
For the compound `O=c1[nH]c(=O)n([C@H]2C[C@H](O)[C@@H](CO)O2)cc1F` [FLOXURIDINE], the Virus rating in the assay with Human alphaherpesvirus 2 [14] and in the assay on Human alphaherpesvirus 1 [1] was 0 throughout.
For the compound `O=c1[nH]c(=O)n([C@H]2C[C@H](O)[C@@H](CO)O2)cc1I` [IDOXURIDINE], the Virus rating in the assay on Human alphaherpesvirus 2 [14] amounted to 5; in the assay on Human alphaherpesvirus 1 [19], 7.4. Besides, the results for the MIC50 in the assay with Human alphaherpesvirus 1 [15] and against Human alphaherpesvirus 2 [16] were 0.3 µg/mL (≈ 0.847 µM) and 1 µg/mL (≈ 2.82 µM), respectively.
On to `Nc1ncnc2c1ncn2[C@@H]1O[C@H](CO)[C@@H](O)[C@@H]1O` [VIDARABINE], for which the figures for the Virus rating with Human alphaherpesvirus 2 [14] and in the assay on Human alphaherpesvirus 1 [19] were 2.3 and 2.7, respectively. For the same compound, the MIC50 in the assay with Human alphaherpesvirus 1 [15] was determined as 9.8 µg/mL (≈ 36.7 µM); in the assay on Human alphaherpesvirus 2 [16] it was 20.1 µg/mL (≈ 75.2 µM).

The values above are taken from ChEMBL document CHEMBL1122431, “Carbocyclic analogues of 5-substituted uracil nucleosides: synthesis and antiviral activity” (1983).
